Assay results as given in ChEMBL document CHEMBL4376827, “Structure-Activity Relationship Studies To Identify Affinity Probes in Bis-aryl Sulfonamides That Prolong Immune Stimuli” (J Med Chem, 2019).
Activity calls are given as the source filed them. The calls are words filed in the database; no cut-off is given here.

How the values were obtained:
THP-1 = experiment: Cytotoxicity against human THP1 cells assessed as reduction in cell viability at 5 uM incubated for 18 hrs by MTT assay relative to control; details: thp-1, 18 h
[1] = Stability of the compound in DMSO; format: physicochemical
Homo sapiens [2] = species on record: Homo sapiens; experiment: Activation of LPS-induced NF-kappaB activity in human THP1-Blue-NF-kappaB cells assessed as increase in SEAP reporter activity at 5 uM incubated for 20 hrs by quanti-blue SEAP assay relative to control
In short: (§1)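 THP1-Blue NF-κB cells, 10^5/well, in RPMI with 10% FBS, pen/strep and Normocin. Compound (5 μM single point or graded concentrations, 0.05% DMSO) is added together with LPS; methods give final LPS 10 μg/mL, table footnote gives 10 ng/mL. Supernatant SEAP is read after 20 h by QuantiBlue colorimetry at 630 nm.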

Homo sapiens [3] = species on record: Homo sapiens; experiment: Activation of IFNalpha signalling in human ISRE-bla-THP1 cells assessed as increase in type-1 IFN-alpha induced ISRE activity at 5 uM preincubated for 16 hrs followed by CCF4-AM substrate addition and measured after 3 hrs by FRET based assay relative to control; format: cell-based
In short: (§2)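 ISRE-bla THP-1 cells, 5×10^4/well, in RPMI with 10% dialyzed FBS, 0.1 mM non-essential amino acids, 1 mM pyruvate and pen/strep. Cells are co-treated with IFN-α (final 100 U/mL) and compound: 5 μM single point or graded concentrations, 0.05% DMSO. After 16 h, CCF4-AM is added for 3 h at RT in the dark.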

[4] = Prodrug conversion in RPMI assay medium supplemented with 10% dialyzed FBS, 100 U/ml penicillin and 100 ug/ml streptomycin assessed as N-(4-chloro-2,5-dimethoxyphenyl)-4-ethoxybenzene-sulfonamide release; format: ADME; details: cattle
[5] = Activation of IFNalpha signalling in human ISRE-bla THP1 cells assessed as increase in type-1 IFN-alpha induced ISRE activity preincubated for 16 hrs followed by CCF4-AM substrate addition and measured after 3 hrs by FRET based assay; format: cell-based; details: THP-1
In short: as §2

[6] = Activation of LPS-induced NF-kappaB activity in human THP1-Blue-NF-kappaB cells assessed as increase in SEAP reporter activity incubated for 20 hrs by quanti-blue SEAP assay
In short: as §1

[7] = Systemic toxicity in ovalbumin immunized C57BL/6 mouse assessed as behavioural changes at 50 nmol co-immunized with adjuvant MPLA and ovalbumin antigen on day 0 and 21; details: in vivo
In short: (§3)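 C57BL/6 mice, 7–9 weeks old, n=8/group, immunized intramuscularly (gastrocnemius) on days 0 and 21 with ovalbumin (20 μg/animal), MPLA (10 ng/animal) and compound (50 nmol/animal). Systemic toxicity monitored as behaviour change and weight loss.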

[8] = Systemic toxicity in ovalbumin immunized C57BL/6 mouse assessed as body weight loss at 50 nmol co-immunized with adjuvant MPLA and ovalbumin antigen on day 0 and 21; details: in vivo
In short: as §3

Mus musculus = species on record: Mus musculus; experiment: Co-adjuvanticity in ovalbumin immunized C57BL/6 mouse assessed as increase in OVA-specific IgG titers in blood at 100 nmol co-immunized with adjuvant MPLA and ovalbumin antigen on day 0 and 21 and measured on day 21 by ELISA; format: functional, organism-based
In short: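 C57BL/6 mice, 7–9 weeks old, n=8/group, immunized on days 0 and 21 with ovalbumin (20 μg/animal), MPLA (10 μg/animal) and compound (100 nmol/animal). Bled on day 21; OVA-specific IgG titers measured by ELISA.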

Row | Stability [1] | Activity (Homo sapiens [2]) [%] | Drug metabolism [4] | EC50 [5] [nM] | EC50 [6] [nM] | Structure (SMILES) | Activity (THP-1) [%] | Activity (Homo sapiens [3]) [%] | Activity [7] | Activity [8] | Activity (Mus musculus)
1 | Stable | 184 | Metabolite_Detected |  |  | CCOc1ccc(S(=O)(=O)N(C(C)=O)c2cc(OC)c(Cl)cc2OC)cc1 | 72 | 244 |  |  | 
2 |  | 235 |  | 840 | 690 | CCOc1ccc(S(=O)(=O)N(C)c2cc(OC)c(Cl)cc2OC)cc1 | 74.5 | 215 | Non-Toxic | Non-Toxic | Active
3 |  | 200 |  | 660 | 600 | CCOc1ccc(S(=O)(=O)Nc2cc(OC)c(Cl)cc2OC)cc1 | 73.5 | 200 | Non-Toxic | Non-Toxic | Active
